Published values gathered from unrelated publications.
Target: Serine/threonine-protein kinase MRCK beta (CDC42BPB, Homo sapiens, UniProt Q9Y5S2)

Compound	effect on	action	technique	concentration	endpoint	result
Cc1cnc(NC2CCOCC2)nc1-n1cnc(C(=O)NC(CN)c2cc(F)cc(Cl)c2)c1 (centres unmarked)	enzyme activity	inhibitor	radiometric	1 µM	remaining activity	59%
CCCCNc1ncc2c(-c3ccc(F)cc3)nn(C[C@H]3CC[C@H](N)CC3)c2n1	target engagement in cells	inhibitor	chemoproteomics	20 mM	inhibition	3.6%
CCOC(=O)c1cc2cc(-c3cc(C(=O)NCc4ccc(C(=O)O)cc4)nn3C)ccc2[nH]1	cell-free assay	–	competition with immobilised ligand	0.1 µM	remaining binding	88%
COc1cccc2c(NCc3ccccc3)nc(-n3c(N)nc4ccccc43)nc12	target engagement in cells	inhibitor	chemoproteomics	20 mM	inhibition	-1.3%
Cc1ccc(C(=O)Nc2ccc(CN3CCN(C)CC3)c(C(F)(F)F)c2)cc1C#Cc1cnc2cccnn12	enzyme activity	inhibitor	–	23.5 nM	remaining activity	95%
O=C1c2ccccc2-c2n[nH]c3cccc1c23	enzyme activity	inhibitor	–	0.5 µM	activity vs control	97.2%
O=C(NC[C@@H]1[C@H]2CN(C(=O)OCc3cc(C(F)(F)F)cc(C(F)(F)F)c3)C[C@@H]12)c1ccc2[nH]nnc2c1	cell-free assay	–	competition with immobilised ligand	1 µM	remaining binding	100%
CC/C(=N\NC(=O)NCc1cccc(O)c1)c1ccc(O)c(C)c1O	enzyme activity	inhibitor	–	0.1 µM	inhibition	84.3%
CN([C@@H]1CCc2c(CC(=O)O)c3cc(S(C)(=O)=O)ccc3n2C1)S(=O)(=O)c1ccc(F)cc1	cell-free assay	–	competition with immobilised ligand	1 µM	remaining binding	100%
Nc1ncnc2occ(-c3ccc(NC(=O)Nc4cc(C(F)(F)F)ccc4F)cc3)c12	enzyme activity	inhibitor	–	20 µM	remaining activity	33%
COc1cc2ncnc(Nc3ccc(Oc4ccccc4)cc3C)c2cc1OC	enzyme activity	inhibitor	–	1 µM	inhibition	-5%
CCN(CC)CCNC(=O)c1c(C)[nH]c(/C=C2\C(=O)Nc3ccc(F)cc32)c1C	enzyme activity	inhibitor	–	10 µM	inhibition	17%
CC(C)(O)[C@H]1CC[C@H](Nc2ccc3ncc(-c4cccc(C(F)(F)F)c4)n3n2)CC1	enzyme activity	inhibitor	–	1 µM	remaining activity	98.9%
Cc1ccc(Nc2nccc(N(C)c3ccc4c(C)n(C)nc4c3)n2)cc1S(N)(=O)=O	enzyme activity	inhibitor	–	10 µM	inhibition	11%
CN1CCN(c2cnc3c(C4CCN(C(=O)c5ccc(OC(F)(F)F)cc5N)CC4)ncnc3c2)CC1	cell-free assay	–	competition with immobilised ligand	1 µM	remaining binding	100%
CCN(CC)CCNC(=O)c1c(C)[nH]c(/C=C2\C(=O)Nc3ccc(Cl)cc32)c1C	enzyme activity	inhibitor	–	0.5 µM	remaining activity	96.1%
O=C(Nc1cccnn1)N1CCC(=Cc2cccc(Oc3ccc(C(F)(F)F)cn3)c2)CC1	cell-free assay	–	competition with immobilised ligand	1 µM	remaining binding	100%
CC(C)(C)c1nc2c(s1)c1nc(N)ncc1c1ccc(NS(=O)(=O)c3c(F)cccc3F)c(F)c12	enzyme activity	inhibitor	radiometric	1 µM	remaining activity	100%
Cc1c(C(=O)O)cc(-c2ccc(C3CCNCC3)cc2)c2ccc(-c3ccc(C(F)(F)F)cc3)cc12	cell-free assay	–	competition with immobilised ligand	1 µM	remaining binding	100%
Oc1cccc(-c2nc(N3CCOCC3)c3oc4ncccc4c3n2)c1	cell-free assay	–	–	0.5 µM	remaining signal	99.4%
CNC(=O)c1cc(Oc2ccc(NC(=O)Nc3ccc(Cl)c(C(F)(F)F)c3)cc2)ccn1	enzyme activity	inhibitor	–	10 µM	inhibition	0%
O=C1NC(=O)c2cc(Nc3ccc(F)cc3)c(Nc3ccc(F)cc3)cc21	cell-free assay	–	–	0.5 µM	remaining signal	100%
COc1cccc(CNC(=O)c2nc3scc(COCc4ccc(C(=O)O)cc4)c3c(=O)[nH]2)c1	cell-free assay	–	competition with immobilised ligand	1 µM	remaining binding	99.5%
CCCOc1ccc(OC)c(F)c1C(=O)c1ccc(C(=O)N[C@@H]2CNC[C@H]2NC(=O)c2ccc3[nH]ncc3c2)cc1	enzyme activity	inhibitor	–	0.1 µM	remaining activity	34%
Cc1nc(N2CC[C@@H](O)C2)ncc1-c1cc(C(F)(F)F)cc2[nH]ncc12	cell-free assay	–	competition with immobilised ligand	1 µM	remaining binding	100%
O=C(Nc1cnn(-c2csc(C(=O)NC3COC3)c2)c1)Nc1ccccc1Cl	enzyme activity	inhibitor	–	5 µM	remaining activity	97.1%
